ChEMBL document CHEMBL1799941 (J Med Chem, 2011)
Calls of active or inactive are those of the source.

What was measured:
[1] = target: T1, Cholesteryl ester transfer protein (Homo sapiens, UniProt P11597); assay: Inhibition of human recombinant CETP-mediated cholesteryl ester transfer activity after 1 hr by fluorescent cholesteryl esters transfer assay
T1 sequence (P11597 whole entry): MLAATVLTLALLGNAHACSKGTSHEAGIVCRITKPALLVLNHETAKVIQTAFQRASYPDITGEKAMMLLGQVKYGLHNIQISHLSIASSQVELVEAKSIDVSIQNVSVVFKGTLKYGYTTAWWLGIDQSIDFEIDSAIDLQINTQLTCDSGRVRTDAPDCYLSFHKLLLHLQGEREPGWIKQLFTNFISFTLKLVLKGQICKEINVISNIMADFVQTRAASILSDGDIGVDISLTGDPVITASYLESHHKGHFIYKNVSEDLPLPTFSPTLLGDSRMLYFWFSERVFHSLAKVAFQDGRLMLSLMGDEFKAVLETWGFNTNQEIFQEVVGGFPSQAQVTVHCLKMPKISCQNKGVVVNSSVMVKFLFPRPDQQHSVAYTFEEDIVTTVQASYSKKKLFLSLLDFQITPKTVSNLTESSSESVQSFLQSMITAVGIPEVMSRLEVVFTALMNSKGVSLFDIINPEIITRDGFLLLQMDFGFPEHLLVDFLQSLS

[2] = target: T2, Cholesteryl ester transfer protein (Homo sapiens) (UniProt P11597); assay: Inhibition of human recombinant CETP-mediated cholesteryl ester transfer activity at 100 uM after 1 hr by fluorescent cholesteryl esters transfer assay relative to control
T2 sequence (whole entry): T1 sequence (P11597 whole entry)

Mus musculus [3] = assay: Increase in HDL-cholesterol level in C57BL/6 mouse expressing cynomolgus monkey CETP gene assessed as change in HDL-C level at 10 mg/kg, po BID measured 24 hrs after first dose; format: functional
Mus musculus [4] = assay: Increase in HDL-cholesterol level in C57BL/6 mouse expressing cynomolgus monkey CETP gene assessed as change in HDL-C level at 0.3 mg/kg, po BID measured 24 hrs after first dose; format: functional
Summary of the method: (§1)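 Baseline retro-orbital bleed. Oral BID dosing in DMSO/cremophor/saline (4:4:92). Euthanized 24 h after the first dose with cardiac-puncture bleed. HDL-C by enzymatic kit on pre- and post-dose samples. Change from baseline reported as mean ± SEM, 9 mice per dose.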

[5] = Tmax in C57BL/6 mouse at 2 mg/kg, po; format: ADME, organism-based; set-up: dose 2 mg/kg, route oral; settings: in vivo
Summary of the method: (§2)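 Male C57BL/6 mice. IV dosing at 0.6 mg/kg, formulated in DMSO:PEG400:water (10:55:35, v/v/v). Oral dosing at 2 mg/kg, formulated in DMSO:cremophor:saline (2:4:94, v/v/v). Reported parameters were blood clearance, volume of distribution, terminal half-life, IV- and PO-normalized AUC, Cmax and Tmax in plasma after oral dosing, and oral bioavailability.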

[6] = Blood clearance in C57BL/6 mouse at 0.6 mg/kg, iv and 2 mg/kg, po; format: ADME, organism-based; settings: whole blood; summary of the method: as §2
Mus musculus [7] = assay: Dose-normalized AUC in C57BL/6 mouse at 2 mg/kg, po; format: ADME, organism-based; set-up: dose 2 mg/kg, route oral; settings: in vivo; summary of the method: as §2
[8] = Cmax in C57BL/6 mouse at 2 mg/kg, po; format: ADME, organism-based; set-up: dose 2 mg/kg, route oral; settings: in vivo; summary of the method: as §2
Mus musculus [9] = assay: Increase in HDL-cholesterol level in C57BL/6 mouse expressing cynomolgus monkey CETP gene assessed as change in HDL-C level at 3 mg/kg, po BID measured 24 hrs after first dose; format: functional; summary of the method: as §1
Mus musculus [10] = assay: Increase in HDL-cholesterol level in C57BL/6 mouse expressing cynomolgus monkey CETP gene assessed as change in HDL-C level at 1 mg/kg, po BID measured 24 hrs after first dose; format: functional; summary of the method: as §1
[11] = Oral bioavailability in C57BL/6 mouse at 2 mg/kg; format: ADME, organism-based; settings: in vivo; summary of the method: as §2
Mus musculus [12] = assay: Dose-normalized AUC in C57BL/6 mouse at 0.6 mg/kg, iv; format: ADME, organism-based; set-up: dose 0.6 mg/kg, route intravenous; settings: in vivo; summary of the method: as §2
Mus musculus [13] = assay: Increase in HDL-cholesterol level in C57BL/6 mouse expressing cynomolgus monkey CETP gene assessed as change in HDL-C level administered orally twice daily and measured 24 hrs after first dose; format: functional, organism-based
Summary of the method: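 Pre-dose retro-orbital bleed. Dosed 10 mg/kg PO BID at 0 and 7 h in DMSO/cremophor/saline (4:4:92). Terminal cardiac-puncture bleed at 24 h. HDL-C by enzymatic kit; change from baseline, mean of 5 mice. A change of 5 mg/dL or less was generally considered not significant.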

Mus musculus [14] = assay: Terminal half life in C57BL/6 mouse at 0.6 mg/kg, iv and 2 mg/kg, po; format: ADME, organism-based; settings: in vivo; summary of the method: as §2
[15] = Volume of distribution in C57BL/6 mouse at 0.6 mg/kg, iv and 2 mg/kg, po; format: ADME, organism-based; settings: in vivo; summary of the method: as §2

| Compound | IC50 [1] | inhibition [2] | Activity (Mus musculus [3]) | other results |
| --- | --- | --- | --- | --- |
| COc1ccc(C(C)C)cc1-c1ccc(C(F)(F)F)cc1CN1C(=O)O[C@H](c2ccccc2)[C@@H]1C | 0.0393 µM | 94% | 6.3 mg/dL |  |
| COc1cc(F)c(C(C)C)cc1-c1ccc(C(F)(F)F)cc1CN1C(=O)O[C@H](c2cc(C(F)(F)F)cc(C(F)(F)F)c2)[C@@H]1C [ANACETRAPIB] |  |  |  | Activity (Mus musculus [4]): 14 mg/dL; Tmax [5]: 1 h; clearance [6]: 0.66 L/h/kg; AUC/dose (Mus musculus [7]): 0.356 µM·kg·h/mg; Cmax [8]: 0.28 µM; Activity (Mus musculus [9]): 21.7 mg/dL; Activity (Mus musculus [10]): 16.4 mg/dL; bioavailability [11]: 15%; AUC/dose (Mus musculus [12]): 2.4 µM·kg·h/mg; Activity (Mus musculus [13]): Dose-dependent effect; beta t1/2 (Mus musculus [14]): 3.6 h; Vd [15]: 2 L/kg |
| COc1cc(F)c(C(C)C)cc1-c1ccc(C(F)(F)F)cc1CN1C[C@@H](c2cc(C(F)(F)F)cc(C(F)(F)F)c2)OC1=O | 0.0256 µM | 97% | 6.3 mg/dL |  |
| CC[C@H]1[C@@H](c2cc(C(F)(F)F)cc(C(F)(F)F)c2)OC(=O)N1Cc1cc(C(F)(F)F)ccc1-c1cc(C(C)C)ccc1OC (racemic) | 0.268 µM | 87% |  |  |
| CC[C@@H]1[C@@H](c2cc(C(F)(F)F)cc(C(F)(F)F)c2)OC(=O)N1Cc1cc(C(F)(F)F)ccc1-c1cc(C(C)C)ccc1OC (racemic) |  | 49% |  |  |
| COc1cc(F)c(C(C)C)cc1-c1ccc(C(F)(F)F)cc1CN1C(=O)O[C@@H](c2cc(C(F)(F)F)cc(C(F)(F)F)c2)C1(C)C |  | 21% |  |  |
| COC(=O)N(Cc1cc(C(F)(F)F)cc(C(F)(F)F)c1)Cc1cc(C(F)(F)F)ccc1-c1cc(C(C)C)c(F)cc1OC |  | 88% | 15 mg/dL |  |
| COC(=O)N(Cc1cc(C(F)(F)F)cc(C(F)(F)F)c1)Cc1cc(C(F)(F)F)ccc1-c1cc(C(C)C)ccc1OC | 0.126 µM | 87% | 15 mg/dL |  |
| COc1ccc(C(C)C)cc1-c1ccc(C(F)(F)F)cc1CN1C(=O)O[C@@H](c2cc(C(F)(F)F)cc(C(F)(F)F)c2)[C@H]1C |  | 8% |  |  |
| COc1ccc(C(C)C)cc1-c1ccc(C(F)(F)F)cc1CN1C(=O)O[C@@H](c2ccccc2)[C@H]1C | 5.67 µM | 90% |  |  |

Further lines, with some results ahead:

| IC50 [1] | inhibition [2] | Compound | Activity (Mus musculus [3]) | other results |
| --- | --- | --- | --- | --- |
| 0.093 µM | 93% | COc1ccc(C(C)C)cc1-c1ccc(C(F)(F)F)cc1CN1C[C@@H](c2cc(C(F)(F)F)cc(C(F)(F)F)c2)OC1=O | inactive |  |
|  | 46% | COc1cc(F)c(C(C)C)cc1-c1ccc(C(F)(F)F)cc1CN1C(=O)O[C@](C)(c2cc(C(F)(F)F)cc(C(F)(F)F)c2)[C@@H]1C |  |  |
|  | 20% | COc1ccc(C(C)C)cc1-c1ccc(C(F)(F)F)cc1CN1C(=O)O[C@@H](c2cc(C(F)(F)F)cc(C(F)(F)F)c2)[C@@H]1C |  |  |
|  | 94% | COc1cc(F)c(C(C)C)cc1-c1ccc(C(F)(F)F)cc1CN1C(=O)O[C@H](c2cc(C(F)(F)F)cc(C(F)(F)F)c2)C1(C)C | 17 mg/dL |  |
|  | 90% | COc1ccc(C(C)C)cc1-c1ccc(C(F)(F)F)cc1CN1C(=O)O[C@H](c2cc(C(F)(F)F)cc(C(F)(F)F)c2)[C@H]1C |  |  |
